Ki and Activity data for one molecule are collected here from ChEMBL document CHEMBL1926607 (J Med Chem, 2011).

Bounds are passed on as bounds.

Experiment [1] concerns the target 5-hydroxytryptamine receptor 2A (Rattus norvegicus, UniProt P14842). Description: Displacement of [3H]ketanserin from 5HT2A receptor in Sprague-Dawley albinus rat frontal cortex membranes after 15 mins. It is filed as cell membranes, Membrane. In short, it runs like this:
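Rat frontal cortex membranes (male Sprague–Dawley, 180–200 g). Nonspecific binding was set with 1 μM cinanserin.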

Experiment [2] has as its target T1, 5-hydroxytryptamine receptor 3A (Rattus norvegicus, UniProt P35563).
T1 sequence (P35563 whole entry): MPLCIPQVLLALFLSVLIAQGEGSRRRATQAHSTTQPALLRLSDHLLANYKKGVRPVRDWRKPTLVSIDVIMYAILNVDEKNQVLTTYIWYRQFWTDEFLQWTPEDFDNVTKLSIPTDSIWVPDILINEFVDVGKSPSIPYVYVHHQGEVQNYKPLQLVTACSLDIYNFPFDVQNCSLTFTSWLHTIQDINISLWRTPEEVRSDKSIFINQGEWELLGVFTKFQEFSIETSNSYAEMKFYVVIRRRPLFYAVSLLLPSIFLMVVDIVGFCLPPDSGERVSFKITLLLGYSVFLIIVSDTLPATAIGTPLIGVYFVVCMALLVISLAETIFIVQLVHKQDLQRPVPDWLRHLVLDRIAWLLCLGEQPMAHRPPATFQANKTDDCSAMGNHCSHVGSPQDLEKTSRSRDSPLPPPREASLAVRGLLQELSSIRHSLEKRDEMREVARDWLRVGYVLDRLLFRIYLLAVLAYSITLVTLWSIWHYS
Description: Displacement of [3H]-LY278584 from 5HT3 receptor in Sprague-Dawley albinus rat cerebral cortex membranes after 30 mins. The experiment is classed as cell membranes, Membrane.

The target in experiment [3] is 5-hydroxytryptamine receptor 7 (Rattus norvegicus, UniProt P32305). Description: Displacement of [3H]-5-CT from 5HT7 receptor in Sprague-Dawley albinus rat hyphalamic membranes after 120 mins. The experiment is classed as cell membranes, Membrane.
For the next experiment, the target named is D(2) dopamine receptor (Rattus norvegicus, UniProt P61169). Description: Displacement of [3H]spiperone from dopamine D2 receptor in Sprague-Dawley albinus rat striatal membranes after 15 mins. The experiment is classed as cell membranes, Membrane.
Experiment [4] can be described thus: Neuroprotective activity in Wistar rat hippocampi primary neuronal cells assessed as protection against serum-deprivation induced cell death at 10 uM after 24 hrs by MTT assay. The experiment is classed as functional, Hippocampus, Primary neuron. An outline of the steps:
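Mixed neuron-glia cultures from E18 Wistar rat hippocampi (Neurobasal plus 10% FCS), used at 11 days in vitro. Medium replaced by saline to withdraw serum; cells held 24 h with compound. Cell survival measured by MTT reduction, expressed as % protection.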

Chain of 5-hydroxytryptamine receptor 2A (P14842 whole entry): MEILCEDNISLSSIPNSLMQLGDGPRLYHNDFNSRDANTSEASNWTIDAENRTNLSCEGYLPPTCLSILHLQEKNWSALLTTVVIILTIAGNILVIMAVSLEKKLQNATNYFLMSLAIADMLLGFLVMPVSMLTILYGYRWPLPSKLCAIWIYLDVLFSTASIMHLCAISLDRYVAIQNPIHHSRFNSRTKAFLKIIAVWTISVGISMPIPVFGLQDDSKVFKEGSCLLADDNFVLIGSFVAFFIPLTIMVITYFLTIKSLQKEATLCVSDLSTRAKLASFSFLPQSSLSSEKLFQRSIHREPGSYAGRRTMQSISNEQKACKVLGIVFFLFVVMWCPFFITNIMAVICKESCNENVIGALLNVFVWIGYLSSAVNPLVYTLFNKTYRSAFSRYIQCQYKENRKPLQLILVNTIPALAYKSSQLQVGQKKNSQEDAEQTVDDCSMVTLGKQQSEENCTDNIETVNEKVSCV
Chain of D(2) dopamine receptor (P61169 whole entry): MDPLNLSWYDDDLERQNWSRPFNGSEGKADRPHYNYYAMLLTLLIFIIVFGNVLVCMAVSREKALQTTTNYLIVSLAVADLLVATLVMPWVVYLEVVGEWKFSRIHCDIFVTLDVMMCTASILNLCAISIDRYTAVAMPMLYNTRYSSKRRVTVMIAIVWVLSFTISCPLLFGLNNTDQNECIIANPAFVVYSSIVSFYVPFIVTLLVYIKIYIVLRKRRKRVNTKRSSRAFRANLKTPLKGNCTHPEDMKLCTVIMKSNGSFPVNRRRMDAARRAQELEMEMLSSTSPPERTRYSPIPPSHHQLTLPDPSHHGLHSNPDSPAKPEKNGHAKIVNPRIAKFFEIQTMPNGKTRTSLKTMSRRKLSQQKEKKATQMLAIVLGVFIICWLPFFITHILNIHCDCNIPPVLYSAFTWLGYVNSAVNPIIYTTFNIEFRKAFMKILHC
Chain of 5-hydroxytryptamine receptor 7 (P32305 whole entry): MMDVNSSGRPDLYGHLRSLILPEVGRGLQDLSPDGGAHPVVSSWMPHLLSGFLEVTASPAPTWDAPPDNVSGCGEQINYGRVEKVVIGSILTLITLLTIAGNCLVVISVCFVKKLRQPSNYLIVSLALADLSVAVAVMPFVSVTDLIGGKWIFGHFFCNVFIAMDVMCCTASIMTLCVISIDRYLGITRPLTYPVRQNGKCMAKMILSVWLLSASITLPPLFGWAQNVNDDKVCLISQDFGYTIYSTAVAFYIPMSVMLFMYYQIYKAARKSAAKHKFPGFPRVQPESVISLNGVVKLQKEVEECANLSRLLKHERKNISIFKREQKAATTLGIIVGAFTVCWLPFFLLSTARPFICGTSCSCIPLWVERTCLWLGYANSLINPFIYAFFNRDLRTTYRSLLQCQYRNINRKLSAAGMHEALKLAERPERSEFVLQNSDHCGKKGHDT

Turning to `Cl.O=C1C2CCCN2C(=O)CN1CCCCNCC1CCc2ccccc2O1` (stereo not given), the Ki was greater than 1 µM in experiment [1], greater than 1 µM in experiment [2], 0.418 µM in experiment [3] and greater than 1 µM at D(2) dopamine receptor. Further, the Activity in experiment [4] came to 13%.
